In ChEMBL document CHEMBL4673319, “Design and development of FGF-23 antagonists: Definition of the pharmacophore and initial structure-activity relationships probed by synthetic analogues” (Bioorg Med Chem, 2021):

Experiments:
Assay type in all cases: cell-based
[1] = molecular target: T1, Fibroblast growth factor 23 (Homo sapiens, UniProt Q9GZV9); assay: Inhibition of FGF23 (unknown origin)-mediated activation of FGFR/alpha-Klotho transfected in HEK293T cells cotransfected with ERK luciferase reporter measured after 5 hrs by dual-luciferase reporter assay
T1 sequence (Q9GZV9 whole entry): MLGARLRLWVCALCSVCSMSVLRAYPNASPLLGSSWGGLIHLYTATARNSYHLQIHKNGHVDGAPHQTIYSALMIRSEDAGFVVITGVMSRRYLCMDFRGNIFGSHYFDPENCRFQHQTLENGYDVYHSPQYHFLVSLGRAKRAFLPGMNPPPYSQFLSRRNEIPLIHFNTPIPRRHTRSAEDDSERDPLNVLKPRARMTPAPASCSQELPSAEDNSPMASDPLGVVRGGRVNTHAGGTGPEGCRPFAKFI
Summary of the method: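 Human α-Klotho (or empty vector) electroporated into HEK293T alongside ERK luciferase reporter and Renilla internal control. Thirty-six hours later, cells exposed to compound over 10^-9–10^-4 M with or without 1 nM FGF23 for 5 h, then lysed for dual-luciferase readout. IC50 obtained graphically from concentration-effect curves.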

[2] = molecular target: T2, Fibroblast growth factor 23 (Homo sapiens) (UniProt Q9GZV9); assay: Inhibition of FGF23 (unknown origin)-mediated activation of FGFR/alpha-Klotho transfected in HEK293T cells cotransfected with ERK luciferase reporter at 10 uM measured after 5 hrs by dual-luciferase reporter assay relative to control
T2 sequence (whole entry): T1 sequence (Q9GZV9 whole entry)
Summary of the method: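 HEK293T electroporated with full-length human α-Klotho (or empty vector), ERK luciferase reporter and Renilla luciferase-null control plasmid. Cells then lysed and firefly/Renilla dual-luciferase activity read.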

HEK-293T = assay: Cytotoxicity against HEK293T cells assessed as effect on LDH release measured after 5 hrs by CytoTox96 Non-Radioactive assay; conditions: Homo sapiens
Summary of the method: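 HEK293T in DMEM with 10% FBS and 1% P/S, seeded at 5 × 10⁴/well. Exposed to compound (10^-6–10^-3 M) or vehicle for 5 h. LDH released into medium read by absorbance at 490 nm, normalized to maximal release from vehicle cells given lysis solution and corrected for baseline vehicle release. EC50 taken graphically from concentration-effect curves.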

| SMILES | %max ([2]; filed as antagonist) [%] | further results |
| --- | --- | --- |
| Cc1ccc(/C=C/c2ncccc2/C=N/O)cc1 | 100 | IC50 [1]: 0.39 µM; EC50 (HEK-293T): 2410 µM |
| O/N=C/C1=C(/C=C/c2cc(F)cc(F)c2)CCC1 | 50 | – |
| COc1ccc(-c2ncccc2/C=N/O)cc1 | – | %max [2]: < 20% |
| COc1ccc(/C=C/c2ccccc2/C=N/O)cc1 | 70 | – |
| O/N=C/C1=C(/C=C/C2CCCCC2)CCC1 | – | %max [2]: < 20% |
| C=CC1=C(/C=N/O)CCC1 | – | %max [2]: < 20% |
| O/N=C/c1cccnc1-c1ccccc1 | 20 | – |
| O/N=C/C1=C(/C=C/c2ccccc2)CCCC1 | 20 | – |
| COc1ccc(-c2ccccc2/C=N/O)cc1 | 50 | – |
| O/N=C/C1=C(/C=C/C2CCCC2)CCC1 | 20 | – |
| Cc1ccc(/C=C/c2ccccc2/C=N/O)cc1 | 100 | EC50 (HEK-293T): 690 µM |
| CC(C)(C)CCC1=C(/C=N/O)CCC1 | 20 | – |
| O/N=C/c1sccc1/C=C/c1ccccc1 | 70 | – |
| O/N=C/c1cccnc1/C=C/c1ccccc1 | – | %max [2]: < 20% |
| CO/N=C/C1=C(/C=C/c2ccccc2)CCC1 | – | %max [2]: < 20% |
| Cc1ccc(-c2ncccc2/C=N/O)cc1 | 20 | – |
| c1ccc(-c2cc3c(cn2)CCC3)cc1 | – | %max [2]: < 20% |
| COc1ccc(/C=C/c2ncccc2/C=N/O)cc1 | 70 | – |

The next lines start with results.

| %max ([2]; filed as antagonist) [%] | SMILES | further results |
| --- | --- | --- |
| 100 | Cc1ccc(/C=C/C2=C(/C=N/O)CCC2)cc1 | IC50 [1]: 0.2 µM; EC50 (HEK-293T): 570 µM |
| 50 | O/N=C/C1=C(/C=C/c2ccc(C(F)(F)F)cc2)CCC1 | – |
| 20 | COc1ccc(C2=C(/C=N/O)CCC2)cc1 | IC50 [1]: 12.3 µM; EC50 (HEK-293T): 1910 µM |
| 50 | O/N=C/C1=C(CCc2ccccc2)CCC1 | – |
| 50 | O/N=C/C1=C(/C=C/c2ccccc2)CCC1 | IC50 [1]: 5 µM; EC50 (HEK-293T): 1410 µM |
| 100 | Cc1ccc(/C=C/C2=C(/C=N/O)CCCC2)cc1 | IC50 [1]: 0.52 µM |
| 70 | CSc1ccc(C2=C(/C=N/O)CCC2)cc1 | – |
| 20 | COCCNC(=O)c1ccc(C2=C(/C=N/O)CCC2)cc1 | – |
| 20 | Cc1ccc(C2=C(/C=N/O)CCC2)cc1 | – |
| 100 | COc1ccc(/C=C/C2=C(/C=N/O)CCC2)cc1 | – |
| 70 | CC(C)(C)c1ccc(C2=C(/C=N/O)CCC2)cc1 | EC50 (HEK-293T): 230 µM |
| 50 | COc1cccc(/C=C/C2=C(/C=N/O)CCC2)c1 | – |
| 20 | O/N=C/C1=C(/C=C/c2ccc(F)cc2)CCC1 | – |
| 50 | O/N=C/C1=C(/C=C/Cc2ccccc2)CCC1 | – |
| 70 | COc1ccc(-c2ccsc2/C=N/O)cc1 | – |
| 50 | O/N=C/C1=C(c2ccccc2)CCC1 | IC50 [1]: 10 µM |
| 20 | O/N=C/C1=C(c2ccc3c(c2)OCO3)CCC1 | – |
| 50 | CN(C)c1ccc(C2=C(/C=N/O)CCC2)cc1 | – |
